Screening data: PubChem, several laboratories
G6PDH CS – inhibits Leuconostoc G6PDH, flagging false hits in G6PDH-based assays; 200,000 compounds, 0.12% hits; inhibition, % at 5 µM; Purified L. mesenteroides G6PDH, diaphorase/resazurin coupled fluorescence, 45 min
Redox H2O2 prof – compounds producing H2O2 with reducing agent – biochemical, NIH compound library profiling, artefact control for MLSCN library redox annotation, primary screen. DTT-dependent redox cycling H2O2, phenol red/HRP absorbance; 100% = 100 µM peroxide control, 0% = buffer. activation, % at 10 µM. 200,000 compounds, 0.03% hits. AID 878;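 active = activation of at least 50% relative to the plate's high and low controls in the primary single-dose screen; inactive = activation below 50%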;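 note: compound incubated with DTT at 0.8 mM final as the reducing agent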
Diaphorase act – diaphorase activation or chemical reduction counter-screen. activation factor at 20 µM. Diaphorase/resazurin coupled assay, resorufin fluorescence, 16 min; active compounds read high; 1 = vehicle wells, 0 = NADH-free wells. 190,000 compounds, 0.005% hits;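 active = diaphorase activity raised at least twofold by the compound at 20 µM; inactive = activation factor below 2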
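Material: Clostridium kluyveri diaphorase, purified enzyme; Quantity: enzyme 0.07 U/mL final; Medium: HEPES pH 7.4 buffer with MgCl2 and Tween 20; Dosing: single compound dose of 20 µM, 1% DMSO final; Schedule: 16 min reaction at room temperature; Measured by: red resorufin fluorescence at 544/590 nm excitation/emission.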
PfG6PD inh – PfG6PD (Plasmodium falciparum) enzyme inhibition | inhibition, % at 20 µM | AID 504690 | 350,000 compounds, 0.78% hits | PfGluPho enzyme, NADPH resazurin-diaphorase fluorescence;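 active = inhibition reaching at least a set limit at 20 µM in the primary screen, cut at about 59% in these data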
Lmaj promast – inhibitors of Leishmania major promastigote growth. Leishmania major promastigotes, resazurin fluorescence viability. inhibition, % at 10 µM. 200,000 compounds, 9% hits;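 note: promastigotes grown with compound for 44 hours at 28 °C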
Diaph inh CS – diaphorase inhibition or chemical oxidation counter-screen | diaphorase resazurin-to-resorufin fluorescence, NADH, 16 min; bacterial (C. kluyveri) enzyme, not human | inhibition, % at 20 µM | 190,000 compounds, 0.69% hits | AID 1217;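 active = primary screen inhibition at 20 µM above a set limit, cut at about 50% in these data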
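System: Bacterial diaphorase enzyme (C. kluyveri) | Incubation: 16-min room-temperature incubation before reading | Benchmarks: No-NADH positive control and DMSO neutral control | Measured by: Resorufin fluorescence 544/590 nm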
Of the large screens only hits and unclear results are named; the others gave an inactive call. Many of the other results were omitted from the sample, so hits are more common in it than they were. Cut-off read from the data, not from the text of the source, unless noted: active = inhibition above about 50%; inactive = the rest.

O=c1ccc2cc(O[C@@H]3O[C@@H](CO)[C@H](O)[C@@H](O)[C@@H]3O)c(O)cc2o1	none (no result: G6PDH CS, Redox H2O2 prof, Diaphorase act, Lmaj promast, Diaph inh CS)
c1ccc2c(CCNCc3ccc4c(c3)OCO4)c[nH]c2c1	Lmaj promast 77
O=C(COc1ccc(Br)cc1)N1CCN(Cc2ccc3c(c2)OCO3)CC1	none (no result: G6PDH CS, Redox H2O2 prof, Diaphorase act, Lmaj promast, Diaph inh CS)
Cc1cc(OCC(=O)NC(Cc2ccc(Cl)cc2)C(=O)O)c2c3c(c(=O)oc2c1)CCCC3 (centres undefined)	none (no result: G6PDH CS, Redox H2O2 prof, Diaphorase act, Lmaj promast, Diaph inh CS)
Cc1cc(C(=O)N=Nc2c(O)n(C)c3ccccc23)c(C)o1	Lmaj promast 69
CCOC(=O)N(CC)c1ccc(C(O)(C(=O)OC)C(F)(F)F)cc1 (centres undefined)	Lmaj promast 91
CN1C(=O)N(C)C(=O)C(CCc2ccncc2)(Cc2ccc3c(c2)OCO3)C1=O	Lmaj promast 65
Nc1c(C(=O)OCc2ccccc2)c2nc3ccccc3nc2n1Cc1cccs1	Lmaj promast 69.2
Cc1ccc(OCC(=O)N2CCN(Cc3ccc4c(c3)OCO4)CC2)cc1C	Lmaj promast 89.2
CCOc1ccc(N2C(=O)/C(=C\c3cccs3)C(=O)NC2=S)cc1	Lmaj promast 100
COc1ccc2c(C)c(CC(=O)N3C[C@H]4C[C@@H](C3)c3cccc(=O)n3C4)c(=O)oc2c1C	none (no result: G6PDH CS, Redox H2O2 prof, Diaphorase act, Lmaj promast, Diaph inh CS)
CSc1ccccc1C(=O)C1CCCN(Cc2ccccn2)C1 (centres undefined)	none
Nc1c2c(nc3sc4c(c13)CCCCC4)CCCC2	Lmaj promast 93
COc1ccc(CCNC(=O)c2c(N)n(CCN3CCOCC3)c3nc4ccccc4nc23)cc1	Lmaj promast 96, Diaph inh CS 59
CCC(C)n1c(O)c(C=NCCc2ccccc2)c(=O)[nH]c1=S (centres undefined)	none (no result: G6PDH CS, Redox H2O2 prof, Diaphorase act, Lmaj promast, Diaph inh CS)
Fc1ccc(C(OCCN2CCCC2)c2ccc(F)cc2)cc1	Lmaj promast 90
CCN1CCN(C(=O)Cc2c(C)n(C(=O)c3ccc(Cl)cc3)c3ccc(OC)cc23)CC1	Lmaj promast 98
O=C(O)c1ccccc1-c1ccc(C=C2C(=O)N(c3ccccc3)C(=S)N(c3ccccc3)C2=O)o1	none (no result: G6PDH CS, Redox H2O2 prof, Diaphorase act, Lmaj promast, Diaph inh CS)
CCN(CCNc1ccc([N+](=O)[O-])c2cccnc12)S(=O)(=O)c1ccccc1	none
Cc1ccc(NC(=O)[C@@H](NC(=O)N2C[C@H]3C[C@@H](C2)c2cccc(=O)n2C3)C(C)C)cc1	none (no result: G6PDH CS, Redox H2O2 prof, Diaphorase act, Lmaj promast, Diaph inh CS)
COc1ccc(CC(C)NCCc2ccc(OC)c(OC)c2)cc1 (centres undefined)	none (no result: G6PDH CS, Redox H2O2 prof, Diaphorase act, Lmaj promast, Diaph inh CS)
COC(=O)C1=C(c2ccc(F)cc2OCc2ccccc2)C[C@@H]2CC[C@H]1N2C(=O)NCc1ccc2c(c1)OCO2	none (no result: G6PDH CS, Redox H2O2 prof, Diaphorase act, Lmaj promast, Diaph inh CS)
CN1CCN(CCC(C#N)(c2ccccc2)c2ccccc2)CC1	Lmaj promast 79.2
Cc1nn(Cc2ccccc2Cl)c(Cl)c1C(=O)OCC(=O)NC(=O)NC1CCCCC1	Lmaj promast 52
CCN(CC)C(=O)c1ccc(NC(=O)COc2ccc([N+](=O)[O-])cc2Cl)cc1	Lmaj promast 50
O=c1[nH]c(=O)n(CCC2=CCCCC2)c(O)c1C=NC1CCN(Cc2ccccc2)CC1	Lmaj promast 83
COc1ccc(OC)c(CN2CCN(C(=O)COc3cccc(C)c3)CC2)c1	none
c1ccc2c(CN3CCOCC3)c[nH]c2c1	none (no result: G6PDH CS, Redox H2O2 prof, Diaphorase act, Lmaj promast, Diaph inh CS)
C=C1C(O)[C@@H]2O[C@]3(CC[C@H](/C=C/C(C)[C@@H]4CC(C)=CC5(O[C@H](C[C@@](C)(O)C(=O)O)CCC5O)O4)O3)CC[C@H]2O[C@@H]1C(O)CC(C)[C@H]1OC2(CCCCO2)CCC1C (some centres undefined)	none (no result: G6PDH CS, Redox H2O2 prof, Diaphorase act, Lmaj promast, Diaph inh CS)
Cc1cc(/C=C2\C(=O)NC(=S)N(C)C2=O)c(C)n1C1CCCCC1	none
COc1ccc(C(=O)C2CCCN(Cc3ccsc3)C2)cc1OC (centres undefined)	Lmaj promast 96
Cc1nc2ccccc2c(=O)n1-c1cc([N+](=O)[O-])cc([N+](=O)[O-])c1	none (no result: G6PDH CS, Redox H2O2 prof, Diaphorase act, Lmaj promast, Diaph inh CS)
CCCCCSc1cc(OC)c(CCN(C)C)cc1OC	Lmaj promast 100
Cc1cc(NC(=O)COC(=O)c2c(C)nn(Cc3ccccc3Cl)c2C)no1	none
CCC(=NCCCN1CCOCC1)c1c(O)n(Cc2ccccc2)c(=O)[nH]c1=O	none
COC(=O)C(=O)N1CC2(C)CNCC(C)(C1)C2=O	none
COC(=O)C1=C(c2ccc(C(C)=O)cc2)C[C@@H]2CC[C@H]1N2C(=O)NC1Cc2ccccc2C1	none (no result: G6PDH CS, Redox H2O2 prof, Diaphorase act, Lmaj promast, Diaph inh CS)
CCN(CC)CCCOC(=O)C(OC(C)C)(c1ccccc1)c1ccccc1	Lmaj promast 89
Fc1ccc(C(OCCN2CCCC2)c2ccc(Br)cc2)cc1 (centres undefined)	Lmaj promast 100
COC[C@]12CN(C)C3C4[C@H](OC)[C@H]1C3([C@@H](OC)C[C@H]2O)[C@@H]1C[C@@]2(O)[C@H](OC(=O)c3ccccc3)[C@@H]1[C@]4(OC(C)=O)[C@@H](O)[C@@H]2OC	none (no result: G6PDH CS, Redox H2O2 prof, Diaphorase act, Lmaj promast, Diaph inh CS)
COc1ccc(CN2CCCC(C(=O)c3ccc(Cl)cc3)C2)c(OC)c1 (centres undefined)	none (no result: G6PDH CS, Redox H2O2 prof, Diaphorase act, Lmaj promast, Diaph inh CS)
O=C(/C=C/c1ccc(F)cc1)NC(=S)N1C[C@H]2C[C@H](C1)c1cccc(=O)n1C2	none (no result: G6PDH CS, Redox H2O2 prof, Diaphorase act, Lmaj promast, Diaph inh CS)
CCCCCCN1CCN(c2ccc(Cl)cc2)CC1	Lmaj promast 82.5
Cc1cc(C=C2C(=O)NC(=O)NC2=O)c(C)n1-c1ccc2c(c1)OCO2	none
COc1ccc2c(c1O)C13CCN(C)C(C2)C1CCC(=O)C3 (centres undefined)	none (no result: G6PDH CS, Redox H2O2 prof, Diaphorase act, Lmaj promast, Diaph inh CS)
CCC(C)n1c(O)c(/C=N/N2CCOCC2)c(=O)[nH]c1=S (centres undefined)	Lmaj promast 55
O=c1[nH]c(O)c(C=Nc2ccccc2Oc2ccccc2)c(=O)[nH]1	none (no result: G6PDH CS, Redox H2O2 prof, Diaphorase act, Lmaj promast, Diaph inh CS)
O=C1NC(=O)C(CCc2ccncc2)(CCc2ccncc2)C(=O)N1CCc1ccccc1	none
CCC(C)N1C(=O)/C(=C/c2ccc3c(c2)CCN3CCCCl)C(=O)NC1=S (centres undefined)	Lmaj promast 55
CCN(CCNc1ccc([N+](=O)[O-])c2cccnc12)S(=O)(=O)c1ccc(Cl)cc1	Lmaj promast 88.6
CCc1cc2c(N3CCN(C)CC3)ncnc2s1	Lmaj promast 73
O=c1[nH]c(=O)n(CCC2=CCCCC2)c(O)c1/C=N/Nc1ccccc1	Lmaj promast 81
CN1c2ccc([N+](=O)[O-])cc2CC2(C(=O)NC(=O)N(c3ccccc3)C2=O)C1c1ccccc1 (centres undefined)	Lmaj promast 58
O=C(CCCOc1ccc(Cl)cc1Cl)N1CCC2(CC1)OCCO2	none
CCC(C)OC(=O)c1c(N)n(Cc2cccs2)c2nc3ccccc3nc12 (centres undefined)	Lmaj promast 90.8
Cc1nc2ccccc2c(=O)n1-c1ccc(Cl)cc1[N+](=O)[O-]	Diaph inh CS 77
CN1C(=O)NC(=O)/C(=C/c2ccc([N+](=O)[O-])s2)C1=O	PfG6PD inh 81.5 (no result: G6PDH CS, Redox H2O2 prof, Diaphorase act, Lmaj promast, Diaph inh CS)
O=C(CCN1CCCCC1)Nc1ccc(Br)cc1C(=O)c1ccccc1	none (no result: G6PDH CS, Redox H2O2 prof, Diaphorase act, Lmaj promast, Diaph inh CS)
CC(=NCCCN1CCOCC1)c1c(O)n(Cc2ccccc2)c(=O)[nH]c1=O	Lmaj promast 90
